The species named for data set [1] is Rattus norvegicus. Put plainly: Effect on insulin secretion from rat pancreatic islets at 10 uM concentration (n=15). The data set is classed as functional. The gist of the method:
(§1)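 Islets isolated by collagenase from fed Wistar rats (180-220 g); groups of 10 preincubated 30 min, 37 °C, in bicarbonate salt medium with 2.8 mM glucose, 0.5% dialyzed albumin, O2/CO2 95:5. Then incubated 90 min, 37 °C, with 16.7 mM glucose plus drug. Insulin measured by radioimmunoassay against rat insulin standard; expressed as % of drug-free 16.7 mM glucose control; mean ± SEM (n).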

Data set [2] is filed under the species Rattus norvegicus. The experiment in a line: Concentration required for relaxation of the 30 mM KCl-induced contraction of rat aortic rings (n=4). Particulars: Aorta, read-out: ED50 (the source's name). The data set is classed as functional. The gist of the method: (§2)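 Endothelium-denuded transverse aortic rings (3-4 mm) from fed Wistar rats (180-200 g); isometric tension by force transducer. After 60 min equilibration, contracted with 30 mM KCl; at stable tension, drug added cumulatively until maximal relaxation or up to 0.3 mM. Relaxation expressed as % of KCl contraction; ED50 (50% inhibition of KCl plateau) from dose curves; mean ± SEM (n).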

The species named for data set [3] is Rattus norvegicus. The experiment in a line: Effect on insulin secretion from rat pancreatic islets at 1 uM concentration (n=15). The data set is classed as functional. The gist of the method:
as §1

The species entered for data set [4] is Rattus norvegicus. Put plainly: ED50/IC50 ratio was determined. The data set is classed as functional.
Data set [5] is filed under the species Rattus norvegicus. Put plainly: Effect on insulin secretion from rat pancreatic islets at 50 uM concentration (n=9). It counts as functional. The gist of the method:
as §1

Data set [6] is filed under the species Rattus norvegicus. The experiment in a line: Concentration required for 50% inhibition of insulin release in rat pancreatic B-cells. The data set is classed as functional, cell-based.
The species entered for data set [7] is Rattus norvegicus. The experiment in a line: Effect on insulin secretion from rat pancreatic islets at 1 uM concentration (n=31). The data set is classed as functional.
Data set [8] is filed under the species Rattus norvegicus. Put plainly: Effect on insulin secretion from rat pancreatic islets at 50 uM concentration (n=35). It counts as functional.
The species entered for data set [9] is Rattus norvegicus. Put plainly: Concentration giving 50% relaxation of the 30 mM KCl-induced contraction of rat aortic rings (n=6). The data set is classed as functional. The settings on record: Aorta, read-out: ED50 (the source's name). The gist of the method: as §2
The species entered for data set [10] is Rattus norvegicus. Put plainly: Effect on insulin secretion from rat pancreatic islets at 10 uM concentration (n=32). The data set is classed as functional.
Data set [11] is described as follows: Ionization constant was determined. The data set is classed as physicochemical. The gist of the method: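 Ionization constant found by UV spectroscopy in aqueous buffers spanning pH 5 to 12; pKa calculated with the Debye-Hückel equation at the absorbance maximum of the basic form.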
For data set [12], the species on record is Rattus norvegicus. The experiment in a line: Effect on insulin secretion from rat pancreatic islets at 10 uM concentration (n=13). The data set is classed as functional. The gist of the method:
as §1

Data set [13] is filed under the species Rattus norvegicus. Put plainly: Effect on insulin secretion from rat pancreatic islets at 1 uM concentration (n=14). It counts as functional. The gist of the method: as §1
The species entered for data set [14] is Rattus norvegicus. The experiment in a line: Effect on insulin secretion from rat pancreatic islets at 50 uM concentration (n=13). It counts as functional. The gist of the method: as §1
The species named for data set [15] is Rattus norvegicus. The experiment in a line: Concentration giving 50% relaxation of the 30 mM KCl-induced contraction of rat aortic rings (n=5). The settings on record: Aorta, read-out: ED50 (the source's name). The data set is classed as functional. The gist of the method:
as §2

The species entered for data set [16] is Rattus norvegicus. The experiment in a line: Effect on insulin secretion from rat pancreatic islets at 50 uM concentration (n=12). The data set is classed as functional. The gist of the method: as §1
The species named for data set [17] is Rattus norvegicus. Put plainly: Effect on insulin secretion from rat pancreatic islets at 10 uM concentration (n=24). The data set is classed as functional. The gist of the method:
as §1

The species entered for data set [18] is Rattus norvegicus. Put plainly: Effect on insulin secretion from rat pancreatic islets at 1 uM concentration (n=20). It counts as functional. The gist of the method: as §1
For data set [19], the species on record is Rattus norvegicus. Put plainly: Concentration giving 50% relaxation of the 30 mM KCl-induced contraction of rat aortic rings (n=8). The data set is classed as functional, Aorta. The settings on record: read-out: ED50 (the source's name). The gist of the method: as §2
For data set [20], the species on record is Rattus norvegicus. The experiment in a line: Effect on insulin secretion from rat pancreatic islets at 50 uM concentration (n=23). The data set is classed as functional. The gist of the method: as §1
The species named for data set [21] is Rattus norvegicus. The experiment in a line: Effect on insulin secretion from rat pancreatic islets at 10 uM concentration (n=23). It counts as functional. The gist of the method:
as §1

For data set [22], the species on record is Rattus norvegicus. The experiment in a line: Effect on insulin secretion from rat pancreatic islets at 1 uM concentration (n=19). It counts as functional. The gist of the method: as §1
For data set [23], the species on record is Rattus norvegicus. Put plainly: Concentration required for relaxation of the 30 mM KCl-induced contraction of rat aortic rings. The data set is classed as functional. The settings on record: Aorta. The gist of the method:
as §2

The species named for data set [24] is Rattus norvegicus. Put plainly: Effect on insulin secretion from rat pancreatic islets at 50 uM concentration (n=20). It counts as functional. The gist of the method: as §1
Data set [25] is filed under the species Rattus norvegicus. Put plainly: Effect on insulin secretion from rat pancreatic islets at 10 uM concentration (n=22). The data set is classed as functional. The gist of the method: as §1

On to `CCC(C)NC1=NS(=O)(=O)c2cc(OC)ccc2N1` (stereo not given), for which the Residual insulin release in data set [1] is on record as 23.4%; in [3], 92.4%; in data set [5] it was 8.5%. In addition, the EC50 in data set [2] was 17.5 µM. Also, the Ratio in [4] was found to be 4.4. This compound also came in with an IC50 in data set [6] of 4 µM.

Regarding `CC(C)NC1=NS(=O)(=O)c2cc(Cl)ccc2N1`, the Residual insulin release was found to be 36.2% in data set [7], 5.7% in data set [8] and 4.9% in [10]. The EC50 in [9] came to 36.3 µM. Besides, in data set [4], the Ratio was found to be 52. The compound also returned a concentration for half-maximal inhibition (IC50) in [6] of 0.7 µM.

`CC(C)NC1=NS(=O)(=O)c2cc(C(F)(F)F)ccc2N1`: the pKa in data set [11] came out at 8.96. The Residual insulin release in data set [12] is 7.4%; in [13], 71.5%; in data set [14], 7.1%. Moreover, in data set [9], the EC50 came out at 13.1 µM. Besides, in data set [4], the Ratio came out at 7.7. In addition, half-maximal inhibition in data set [6] (IC50) was put at 1.7 µM.

As to `COc1ccc2c(c1)S(=O)(=O)NC(NC(C)C)=N2`, in [11], the pKa turned out to be 10.1. Further, the EC50 in data set [15] stood at 274 µM. Besides, the Ratio in [4] came to 74. Moreover, the Residual insulin release is listed as 4.4% in data set [16], 8.5% in [17] and 67.6% in data set [18]. Further, in data set [6], the half-maximal inhibitory concentration (IC50) amounted to 3.7 µM.

`CC(C)C(C)NC1=NS(=O)(=O)c2cnccc2N1` (stereo not given): the EC50 in [19] is 154 µM. Also, the values for the Residual insulin release in data set [20], in data set [21] and in [22] were 8.6%, 13.7% and 70.5%, respectively. The Ratio in data set [4] came to 35. This compound came in with an IC50 in [23] of 154 µM.

Take `COC(=O)c1ccc2c(c1)S(=O)(=O)NC(NC(C)C)=N2`: the EC50 in data set [19] (Rattus norvegicus, Aorta) is above 200 µM. For the same compound, the Residual insulin release in data set [24] is on record as 94.3%; in data set [25], 95.7%.

The values are drawn from ChEMBL document CHEMBL1139506, “Effect on K(ATP) channel activation properties and tissue selectivity of the nature of the substituent in the 7- and the 3-position of 4H-1,2,4-benzothiadiazine 1,1-dioxides” (J Med Chem, 2005).
